Measured values collected from several papers.
Lines come from different studies, so protocols differ.
TYK2 JH2: Non-receptor tyrosine-protein kinase TYK2, JH2 (TYK2, Homo sapiens, UniProt P29597)
TYK2 JH1: Non-receptor tyrosine-protein kinase TYK2, JH1 (TYK2, Homo sapiens, UniProt P29597)
TYK2: Non-receptor tyrosine-protein kinase TYK2 (TYK2, Homo sapiens, UniProt P29597)

COc1cnc(Nc2cccc(S(N)(=O)=O)c2)nc1N1CCN(c2ccccc2)CC1 — remaining binding (TYK2 JH2; binding, competition with immobilised ligand; 1 µM): 85%
C[C@H](c1ccc(F)cc1)N(Cc1cccc(C(=O)O)c1)C(=O)c1cnc2ccccc2c1 — remaining binding (TYK2 JH2; cell-free assay, competition with immobilised ligand; 1 µM): 92%
O=C(NCCCN1CCOCC1)c1ccc(Nc2nccc(-c3cc4ccccc4s3)n2)cc1 — remaining binding (TYK2 JH1; binding, competition with immobilised ligand; 1 µM): 11%
CNC(=O)[C@@H]1CC[C@@H](n2c(-c3ccc4cnccc4c3)nc3ccc(C(=O)NCc4cccc(C(N)=O)c4)cc32)C1 — remaining binding (TYK2 JH1; binding, competition with immobilised ligand; 1 µM): 99%
COc1ccc2c(c1)O[C@H](c1ccc(OC)c(OC)c1)C[C@@H]2NC(=O)C1(c2ccc3c(c2)OC(F)(F)O3)CC1 — remaining binding (TYK2 JH2; cell-free assay, competition with immobilised ligand; 1 µM): 100%
FC(F)(F)Oc1cccc(-c2cnc3ccc(-c4ccncc4)nn23)c1 — remaining binding (TYK2 JH1; binding, competition with immobilised ligand; 5 µM): 53%
CCCOc1ccc([C@H]2[C@H](C(=O)O)[C@@H](c3ccc4c(c3)OCO4)CN2CC(=O)Nc2c(CC)cccc2CC)cc1 — remaining binding (TYK2 JH2; cell-free assay, competition with immobilised ligand; 1 µM): 80%
O=C(NCCCN1CCOCC1)c1ccc(Nc2ncc(Cl)c(-c3ccc(Cl)s3)n2)cc1 — remaining binding (TYK2 JH2; binding, competition with immobilised ligand; 1 µM): 5.3%
c1cncc(-c2cccc(Nc3nccc(NC4CCCCC4)n3)c2)c1 — remaining binding (TYK2 JH1; binding, competition with immobilised ligand; 10 µM): 0.2%
CN(CCCC(F)(F)F)c1nccc(-c2cnn3ncccc23)n1 — remaining binding (TYK2; binding; 1 µM): 100%
Cn1nc(C(=O)NCc2ccc(C(=O)O)cc2)cc1-c1ccc2[nH]ccc2c1 — remaining binding (TYK2 JH2; cell-free assay, competition with immobilised ligand; 0.1 µM): 94%
N[C@@H]1CCN(c2nccc(-c3cnn4ncccc34)n2)C1 — remaining binding (TYK2 JH1; cell-free assay, competition with immobilised ligand; 1 µM): 100%
COc1ccc2cc(OCC3(C(=O)O)CN(C(=O)c4ccc(F)cc4)C3)ccc2c1 — remaining binding (TYK2 JH2; cell-free assay, competition with immobilised ligand; 1 µM): 100%
CN(C)c1ncc(F)c(-c2cnn3ncccc23)n1 — remaining binding (TYK2 JH1; cell-free assay, competition with immobilised ligand; 1 µM): 87%
COc1cccc(CNC(=O)c2nc3scc(COCc4ccc(C(=O)O)cc4)c3c(=O)[nH]2)c1 — remaining binding (TYK2 JH2; cell-free assay, competition with immobilised ligand; 1 µM): 79.8%
CN(C)c1nccc(-c2cnn3ncccc23)n1 — remaining binding (TYK2 JH1; cell-free assay, competition with immobilised ligand; 1 µM): 51%
O=C(c1ccc(Nc2nccc(-c3cc4ccccc4s3)n2)cc1)N1CCC(N2CCCC2)CC1 — remaining binding (TYK2 JH1; binding, competition with immobilised ligand; 1 µM): 13%
COc1ccnn2ncc(-c3ccnc(N(C)C)n3)c12 — remaining binding (TYK2 JH1; cell-free assay, competition with immobilised ligand; 1 µM): 81%
O=C(NCC1CCOCC1)c1n[nH]cc1NC(=O)c1c(F)cccc1F — remaining binding (TYK2 JH1; binding, competition with immobilised ligand; 1 µM): 91%
C[C@@H]1CN(c2ccc3ncc(-c4ccc5[nH]nc(C6CC6)c5c4)n3n2)C[C@H](C)O1 — remaining binding (TYK2; binding, competition with immobilised ligand; 50 nM): 88%
c1cnn2ncc(-c3ccnc(N4CCC45COC5)n3)c2c1 — remaining binding (TYK2; binding; 1 µM): 66%
